The RNAGym collection of RNA variant scans (doi:10.1101/gad.245936.114)
Fewer inactive variants are shown than the library holds.

B1: tRNA (parent)
chain: CUCUCGGUAGCCAAGUUGGUUUAAGGCGCAAGACUUUAAUUUAUCACUACGAAAUCUUGAGAUCGGGCGUUCGACUCGCCCCCGGGAGAUUUUUUCCUCGAGCAA

Variants of: B1
Experiment: nonsense suppression (GFP-seq) (ratio to wild type); higher = more function; SUP4oc tRNA, yeast GFP reporter sort-seq
Method in brief: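 Nonsense suppression (GFPSEQ) is the median GFP/RFP ratio of each sorting bin, weighted by the variant's estimated share of cells in that bin and expressed relative to the unmutated parent tRNA. Yeast strains carried genome-integrated variants of an ochre-suppressor tRNA from a library with ~3% random mutations, plus a galactose-driven GFP ochre reporter and RFP, and were grown in raffinose/galactose medium containing 80 mg/L adenine. Cells were sorted into GFP/RFP bins, each bin was Illumina-sequenced (phred ≥30), and variants were kept only with ≥100 reads and ≥30 cells.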

Row | Variant | nonsense suppression
1 | A9U U21G U22C | ≤ 0.026
2 | A9U A24C G66C C83U G85A | ≤ 0.026
3 | G10C C27G G73C | ≤ 0.026
4 | A9U C12A A13C C72U C79A | ≤ 0.026
5 | A9G A23G U70G A89G | ≤ 0.026
6 | U8A A14U U20A A74C | ≤ 0.026
7 | G7U C27U U35A A74C | ≤ 0.026
8 | G7U C79A G85U G86U G88U | ≤ 0.026
9 | A9G A74C | 0.0286
10 | G7U G85U | ≤ 0.026
11 | A9G U63C | 0.772
12 | A9G U63A | 0.836
13 | A9G A60C | ≤ 0.026
14 | A9G A60G | 0.222
15 | A9G U63C A74U C75U C79U | ≤ 0.026
16 | U8A U57C A74C G78U G85U A87U | ≤ 0.026
17 | A9C A23G | 0.0661
18 | A9C U58G G61U | ≤ 0.026
19 | G10A A54C | 0.0309
20 | A9G G10U | 0.0476
21 | A9G G10A | 0.0344
22 | U8A A13G | ≤ 0.026
23 | G10U A54C G86C | ≤ 0.026
24 | G10A G78U | 0.0324

Row | Variant | nonsense suppression
25 | G10A G78A | 0.0314
26 | U8C U70G A74C G84C | 0.0541
27 | A9G C72A | 0.0268
28 | A9G C72U | 0.0591
29 | C11A A14G U63C | ≤ 0.026
30 | A9C U22G | 0.878
31 | A9C U22A | 0.709
32 | U8A A30G | 0.0404
33 | U8A A30U | 0.0393
34 | A9C C34G | ≤ 0.026
35 | A9G A31G | 0.259
36 | A9U C75U | 0.656
37 | A9G A14C A54G | ≤ 0.026
38 | A9G U76A | 0.103
39 | U8G G67C G85C | ≤ 0.026
40 | A9G U71C | 0.0266
41 | G10U G18A C75U | ≤ 0.026
42 | G10U U55C | 0.0469
43 | U8C G28C | 0.0327
44 | A9C A60C | 0.0924
45 | A9C A60U | 0.575
46 | A9G C29U C75G | 0.252
47 | U8C A54G G59C A62G G84A | ≤ 0.026
48 | G10C A24U A30G A33U U55A C80U | ≤ 0.026

Row | Variant | nonsense suppression
49 | A9U G25U G26C C64A G65A G73A | ≤ 0.026
50 | G7U U22A | ≤ 0.026
51 | A9U A31G | 0.193
52 | C11A C12A U17G U22G G66A U76C A89C | ≤ 0.026
53 | A9C C29U | 0.751
54 | A9C C68U G78C | 0.0334
55 | A9G G61C | 1.06
56 | A9G G61U | 1.1
57 | G10C G15U A33U | ≤ 0.026
58 | A9C U35A | ≤ 0.026
59 | A9C A87G | 0.649
60 | A9U C77U | 0.0389
61 | G10C G73C A87U | ≤ 0.026
62 | A9G G73U | 0.053
63 | A9G G73A | 0.12
64 | U8A A60C G73U A87C | ≤ 0.026
65 | U8A A23G C80G G84C | ≤ 0.026
66 | A9C C12U A23C A87U | ≤ 0.026
67 | A9U G61A C72A | ≤ 0.026
68 | A9G C29U | 0.2
69 | U8G A60G | ≤ 0.026
70 | G7U C82A | 1.02
71 | A9U G19C G65C A74C | ≤ 0.026
72 | G10A A33C C34U | ≤ 0.026

Row | Variant | nonsense suppression
73 | A9U U16A | 0.13
74 | A9U U16G | 0.202
75 | U8A A14G | 0.18
76 | U8G G18C G59A | ≤ 0.026
77 | A9G A30U U58A | 0.23
78 | A9G G61U C75G | 1.12
79 | G10U A13C | 0.0296
80 | A9G C81U | 0.028
81 | U8C G18U U22A U35G U71A C80G | ≤ 0.026
82 | A9U U57G C77A G85A | ≤ 0.026
83 | A9U G61U | 0.573
84 | A9U G61C | 0.197
85 | A9U G61A | 0.195
86 | U8G C56U | ≤ 0.026
87 | U8A G25C U70A | ≤ 0.026
88 | U8C G65A C72U | ≤ 0.026
89 | G10C U35A G66C G85U | ≤ 0.026
90 | G10U U20G U57C | ≤ 0.026
91 | U8A C27G A54G C79U | ≤ 0.026
92 | U8G A13C G28C C64U U70A C72U G84U | ≤ 0.026
93 | A9U C12U | 0.29
94 | A9U G73A | 0.0814
95 | A9C U17G | 0.595
96 | A9C A13C | 1.15

Row | Variant | nonsense suppression
97 | A9C A13G | 0.0462
98 | G10A G59A | ≤ 0.026
99 | A9G U21A | 0.36
100 | G10C G26U G86A G88A | ≤ 0.026
101 | U8C C12A C68A C72U | ≤ 0.026
102 | A9G G61A G85A | 0.303
103 | A9U A14U | 0.0588
104 | U8A U55G C81G | ≤ 0.026
105 | A9G U16C G18U | ≤ 0.026
106 | A9G C11U G61C | ≤ 0.026
107 | G10C C77U | ≤ 0.026
108 | G10C C77G | ≤ 0.026
109 | G7U U21A G78A C79A | ≤ 0.026
110 | A9C U20A | 0.183
111 | A9C U20G G61U C68U | ≤ 0.026
112 | A9C U76C | 0.929
113 | A9U U35G G73A A74U | ≤ 0.026
114 | U8C U16A A30C A54C | ≤ 0.026
115 | G10U G66U G85A | ≤ 0.026
116 | U8A G10A G65A G85U | ≤ 0.026
117 | U8A A9G U58A C72G C79A | ≤ 0.026
118 | G10C A13G G15A U57C | ≤ 0.026
119 | U8C C81G | ≤ 0.026
120 | G10U G32C | ≤ 0.026

Row | Variant | nonsense suppression
121 | G10A C11U C64U | ≤ 0.026
122 | A9U A13U A24G | 0.212
123 | G10A U58A A62G U70A | ≤ 0.026
124 | A9G A33C G66U | ≤ 0.026
125 | U8C A31C A54U G85A G88A | ≤ 0.026
126 | A9G A33U C34G U71A | ≤ 0.026
127 | G10A U63G | 0.0314
128 | A9G A14G | 0.0311
129 | G10C G26A G65A A87U | ≤ 0.026
130 | A9U C11U G32C C34G A54U | ≤ 0.026
131 | U8A G25A | ≤ 0.026
132 | U8A G25C | ≤ 0.026
133 | A9G G10U C80U A87C | ≤ 0.026
134 | G10C C29G C79U | ≤ 0.026
135 | A9U U55A | ≤ 0.026
136 | A9U G25U | ≤ 0.026
137 | U8C A14C C34U | ≤ 0.026
138 | A9G C68U | 0.153
139 | G10A C64G | ≤ 0.026
140 | U8A G32A | ≤ 0.026
141 | U8C G84U | ≤ 0.026
142 | A9G G28A G61A | 1.24
143 | A9G C11U | 0.0313
144 | U8C U20A | 0.0281

Row | Variant | nonsense suppression
145 | U8A G61A C72G C81G | ≤ 0.026
146 | G10U C27U C29A A60C U76G | ≤ 0.026
147 | G7U U55C C68U A89C | ≤ 0.026
148 | U8A G19C A60G | ≤ 0.026
149 | A9U G88A | 0.0329
150 | A9C G61C G73C | ≤ 0.026
151 | G10C C56G U71G | ≤ 0.026
152 | G10A A13C | 0.0618
153 | A9C C34U U58G G78C | ≤ 0.026
154 | A9U | 0.802
155 | A9C | 1.05
156 | A9G | 0.45
157 | A9G A13C C34G U63A C81G G84A G86U | ≤ 0.026
158 | U8A U57G C82A | ≤ 0.026
159 | A9G A54U U70C | ≤ 0.026
160 | A9C A30U | 0.0886
161 | A9C A30G | 0.171
162 | G10A C29G A54G | ≤ 0.026
163 | G10A G85U | ≤ 0.026
164 | A9C G85U | 0.04
165 | A9C U20G U21G G86A | ≤ 0.026
166 | U8G A13G G61C C68G C82G | ≤ 0.026
167 | G7U C56U | ≤ 0.026
